Shown are actives, neighbours in structure and some others; about 1.4% of the full set was active somewhere.
CAL PDZ FP-1: blocks peptide binding to the human CAL PDZ domain. Q9HD26. 0.92% of 300,000 active. purified CAL PDZ, TMR-peptide fluorescence polarization, 1 h. inhibition, % at 24.9 µM;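 active = mean inhibition of at least 30% with at least half of replicates also reaching 30%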;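 note: 0% = DMSO neutral control and 100% = excess unlabeled competitor peptide PRC23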
CAL PDZ FP-2: inhibitors of human CAL PDZ peptide binding; inhibition, % at 20 µM; purified CAL PDZ, TMR-peptide fluorescence polarization, 1 h; Q9HD26; 0.02% of 330,000 active;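 active = highest replicate inhibition of at least 40%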;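 note: plate controls were DMSO neutral control wells for no effect and unlabeled competitor peptide control wells for full effect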
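Material – purified CerCALP PDZ construct · Detection – FP readout, S and P plane fluorescence · Measure – percent inhibition from loss of millipolarization · Controls – unlabelled peptide for full inhibition, DMSO wells as neutral · Probe or stimulus – TMR-labelled reporter peptide T*-PRC34 bound in PDZ groove · Times – 1 h at RT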
PvdQ acylase: blocks Pseudomonas aeruginosa PvdQ acylase activity; purified PvdQ acylase, fluorescence plate reader; inhibition, % at 10 µM; 0.063% of 340,000 active; AID 488965; in the data active = inhibition above about 30%, passing the limit was not always enough;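 note: 0% = vehicle neutral wells and 100% = reference inhibitor wells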
Vif imaging: blocks HIV Vif function; HEK293T cells, Vif self-association by quenched fluorescence, imaging, 24 h; inhibition, % at 7.49 µM; 0.35% of 340,000 active; AID 602346; in the data active = inhibition above about 50%, passing the limit was not always enough
CDK5 p35 inh: CDK5/p35 (human) kinase inhibition | Q00535+Q15078 | Recombinant CDK5/p35, ADP-Glo luminescence, 60 min | inhibition, % at 10 µM | 0.01% of 330,000 active | AID 488839;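 active = highest replicate inhibition of at least 50% and at least 75% of replicates reaching 50%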;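 note: plate controls were DMSO neutral control for no effect and GW8510 at 10 µM for full effect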
Target sequence (Q00535 whole entry, looked up): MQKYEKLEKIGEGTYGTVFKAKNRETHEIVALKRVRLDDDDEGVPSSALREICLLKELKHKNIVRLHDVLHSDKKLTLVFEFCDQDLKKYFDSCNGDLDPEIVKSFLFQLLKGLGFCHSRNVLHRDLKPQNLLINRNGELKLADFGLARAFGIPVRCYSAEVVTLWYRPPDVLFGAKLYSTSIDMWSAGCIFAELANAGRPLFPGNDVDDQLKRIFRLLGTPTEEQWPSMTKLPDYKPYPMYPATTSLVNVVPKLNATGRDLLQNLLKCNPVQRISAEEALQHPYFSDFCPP
Target sequence (Q15078 whole entry, looked up): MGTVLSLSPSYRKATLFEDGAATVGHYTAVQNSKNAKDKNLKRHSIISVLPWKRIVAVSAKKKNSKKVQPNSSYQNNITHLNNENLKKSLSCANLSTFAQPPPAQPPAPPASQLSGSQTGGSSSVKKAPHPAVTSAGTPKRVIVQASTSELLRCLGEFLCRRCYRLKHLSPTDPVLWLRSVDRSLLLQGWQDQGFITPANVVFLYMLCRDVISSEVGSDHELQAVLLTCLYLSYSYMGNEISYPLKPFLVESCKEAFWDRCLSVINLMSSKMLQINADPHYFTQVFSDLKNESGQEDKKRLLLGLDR
N-glyco inh: blocks N-linked glycosylation in D54 reporter cells; D54 ERlucT glycosylation luciferase reporter, 24 h; percent of 100 nM tunicamycin response; reporter increase, % at 12.5 µM; 0.23% of 360,000 active; AID 588692;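 active = mean luciferase reporter signal, scaled so untreated is 0 and the glycosylation-blocking control 100, at or above a set limit in every replicate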;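 note: luciferase carries N-glycosylation sites so blocking glycosylation raises the light; 0% = median of neutral control wells and 100% = median of 100 nM tunicamycin wells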
Active calls of the source: *; x = no result shown.

SMILES	CAL PDZ FP-1	CAL PDZ FP-2	PvdQ acylase	Vif imaging	CDK5 p35 inh	N-glyco inh
Nc1ncnc2c1ncn2[C@@H]1O[C@H](CCC(=O)NCc2ccccc2)[C@@H](O)[C@H]1O	x	x	x	5	x	2
CCN(C(=O)COc1ccc(C)cc1OC)c1cccc2ccccc12	-5	-2	22	57*	1	-1
Cc1ccc2nc(-c3ccc4c(c3)OCCO4)cn2c1	-3	-3	91*	2	1	-19
Clc1ccc(-n2nnnc2Sc2ncnc3sccc23)cc1	x	-1	-18	184*	-3	-2
COc1ccccc1N1CCN(C(=O)CCCCCn2c(=S)[nH]c3cc4c(cc3c2=O)OCO4)CC1	x	x	x	64*	x	-4
Nn1c(SCC(=O)Nc2cccc(S(N)(=O)=O)c2)nnc1C1CC1	70*	0	-10	14	-1	1
O=C(NCc1ccccc1)C1Cc2c(-c3ccc4c(c3)OCO4)ccnc2O1 (stereo unspecified)	x	x	x	21	x	13
COC(=O)C1N[C@@H]([C@@H](NC(=O)COc2ccccc2)C(=O)NC2CC2)SC1(C)C (stereo partly specified)	-2	-1	-5	1	2	-1
CC(C)(C)c1ccccc1OCCCCCn1ccnc1	6	0	-17	-6	-3	-1
COc1ccc(/C=N/N2CCN(Cc3ccc(C)cc3)CC2)cc1Br	72*	7	-14	-1	-1	1
O=C(CS(=O)(=O)c1ccccc1)c1cc2cc(F)ccc2oc1=O	79*	-1	-15	16	2	4
O=C(Nc1nc2n(n1)C(c1ccc(F)cc1)CC(c1ccccc1)N2)c1ccco1 (stereo unspecified)	38*	-1	-18	-11	-1	-1
Cn1cc(S(=O)(=O)N2CCNCC2)cc1C(N)=O	x	-1	-3	-3	-1	1
CCOC(=O)c1c(C)nc(C)c(C(=O)OCC)c1-c1ccccc1	x	-1	-11	1	1	1
O=C1NC[C@H](c2ccccc2)N(CCc2cccc(F)c2)C1=O	0	-1	-18	-5	-1	0
COc1cccc(-c2cc(C(F)(F)F)nc(-n3cncn3)n2)c1	x	-2	-5	2	-1	0
CN(C)CCCN=c1cc(-c2ccccc2)oc2ccc(Cl)cc12	-2	-4	0	9	3	10
CC1CCN(c2nc3c(c(=O)[nH]c(=O)n3C)n2CC(C)CSc2nnnn2-c2ccccc2)CC1 (stereo unspecified)	-1	0	-4	-1	1	3
CCOc1ccc(N2C(=O)CC(N3CCc4ccccc43)C2=O)cc1 (stereo unspecified)	-3	-1	-11	81*	-2	1
CCC(C)Sc1ccc([C@@H]2[C@H]3C(=O)N(CC)C(=O)[C@H]3[C@]3(C(=O)OC)CCCN23)cc1OC (stereo partly specified)	-1	0	5	9	0	1
O=C(Nc1ccc2c(c1)C(=O)c1ccccc1-2)c1ccccc1	x	-1	-15	16	-1	-4
O=C(COC(=O)C12CC3CC(CC(C3)C1)C2)NNC(=O)c1ccccc1	x	0	-9	-3	-3	-1
O=C(C1CCN(S(=O)(=O)c2cnc[nH]2)CC1)N1CCN(c2ccc([N+](=O)[O-])cc2)CC1	49*	-1	-20	-2	1	2
CCc1ccc(/C(C)=N\Nc2ccc([N+](=O)[O-])cc2)cc1	2	x	3	60*	-2	-1
CCCCc1ncc(CN2CCC(n3nccc3NC(=O)c3ccccc3OC)CC2)[nH]1	111*	0	-19	-4	0	2
CCOC(=O)N1CCN(S(=O)(=O)c2cc(-c3nn4c(C)nnc4c4ccccc34)ccc2C)CC1	1	-2	15	6	1	3
COc1ccc(Cn2c(-c3ccco3)nc3oc4cc(OC)ccc4c(=O)c3c2=O)cc1	38*	-2	-5	-2	0	-3
Cc1ccc(-c2n[nH]c(=O)c3ccccc23)cc1S(=O)(=O)NCCN1CCOCC1	42*	x	-16	24	1	0
CC(O)(c1ccc(Cl)cc1)C(c1ccccc1)c1ccccn1 (stereo unspecified)	-2	0	-15	-2	-2	-2
